Reference: ChEMBL document CHEMBL1156517, “Targeting thyroid hormone receptor-beta agonists to the liver reduces cholesterol and triglycerides and improves the therapeutic index” (Proc Natl Acad Sci U S A, 2007)
Calls of active or inactive are those of the source. The rule behind the calls is not given here.

Columns and labels:
Rattus norvegicus [1] = assay: Effect on plasma insulin level in Sprague-Dawley rat at 50 mg/kg/day, po after 8 days; format: functional
Rattus norvegicus [2] = assay: Effect on plasma insulin level in Sprague-Dawley rat at 1 mg/kg/day, po after 8 days; format: functional
Mus musculus [3] = assay: Decrease in plasma triglyceride level in po dosed diet-induced obese C57BL/6 mouse after 14 days; format: functional; set-up: scale not given: the % may be the effect or the level left
Summary of the method: (§1)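 DIO mice were male C57BL/6 fed a 60%-fat (by kcal) diet from about 4 weeks of age for about 170 days. They were grouped (n = 8) to match cholesterol and body weight. Dosing was oral, once daily for 2 weeks, in 0.5% CMC/1% Lutrol F68. At kill, blood was taken by cardiac puncture for plasma TGs. The liver was removed and weighed, and hepatic TGs were measured.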

Rattus norvegicus [4] = assay: Effect on LDLR mRNA expression in po dosed Sprague-Dawley rat liver; format: functional, organism-based; conditions: TDE = time-dependent effect
Mus musculus [5] = assay: Decrease in liver weight in po dosed diet-induced obese C57BL/6 mouse after 14 days; format: functional; set-up: scale not given: the % may be the effect or the level left; summary of the method: as §1
Mus musculus [6] = assay: Decrease in liver triglyceride level in po dosed diet-induced obese C57BL/6 mouse after 14 days; format: functional; set-up: scale not given: the % may be the effect or the level left; summary of the method: as §1
Rattus norvegicus [7] = assay: Effect on plasma fatty acid level in Sprague-Dawley rat at 10 mg/kg/day, po after 8 days; format: functional
Mus musculus [8] = assay: Decrease in cholesterol level in LDLR deficient C57BL/6 mouse at 0.5 mg/kg/day once daily for 7 days; format: functional, organism-based
Rattus norvegicus [9] = assay: Effect on plasma fatty acid level in Sprague-Dawley rat at 1 mg/kg/day, po after 8 days; format: functional
Rattus norvegicus [10] = assay: Effect on food intake in Sprague-Dawley rat at 1 mg/kg/day, po after 8 days; format: functional
Rattus norvegicus [11] = assay: Effect on fasting blood glucose level in Sprague-Dawley rat at 50 mg/kg/day, po after 8 days by oral glucose tolerance test; format: functional
Mus musculus [12] = assay: Effect on hepatic LDLR mRNA level in wild-type C57BL/6 mouse at 5 mg/kg/day once daily for 7 days; format: functional
[13] = Clearance in Sprague-Dawley rat at 3 mg/kg, iv; format: ADME, organism-based; set-up: dose 3 mg/kg, route intravenous; conditions: in vivo
Summary of the method: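 Male SD rats received a single i.v. dose. Clearance and other PK parameters came from plasma concentration–time profiles of both the prodrug and the active phosphonate, values reported as mean ± SEM.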

Mus musculus [14] = assay: Reduction in plasma cholesterol level in diet-induced obese C57BL/6 mouse at 3 mg/kg/day, po; format: functional; set-up: scale not given: the % may be the effect or the level left
Summary of the method: (§2)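 Male C57BL/6 mice, about 4 weeks old, fed a high-fat diet (60% kcal fat) for about 170 days. Assigned to groups (n = 8) matched for cholesterol and body weight. Dosed orally once daily in 0.5% CMC/1% Lutrol F68 for 2 weeks. Baseline blood taken by tail nick. At end, cardiac-puncture blood used for cholesterol, TGs, glucose and thyroid hormones; liver weighed and hepatic TGs measured.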

Rattus norvegicus [15] = assay: Effect on plasma fatty acid level in Sprague-Dawley rat at 50 mg/kg/day, po after 8 days; format: functional
Mus musculus [16] = assay: Effect on hepatic LDLR mRNA level in diet-induced obese C57BL/6 mouse at 10 mg/kg, po after 3 hrs by RT-PCR; format: functional
Summary of the method: (§3)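 Single oral dose in male DIO mice: C57BL/6 mice, about 4 weeks old at start, fed a 60% fat (by kcal) diet for about 170 days. Hepatic LDLR mRNA read out at early time points (3 and 8 h) after dosing.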

Rattus norvegicus [17] = assay: Toxicity in Sprague-Dawley rat assessed as suppression of thyroid hormone axis measured by decrease in total 3,5,3',5'-tetraiodo-L-thyronine level at 30 mg/kg, po after 7 weeks; format: organism-based; set-up: dose 30 mg/kg, route oral; conditions: in vivo, 1176 h
Mus musculus [18] = assay: Reduction in blood glucose level in po dosed diet-induced obese C57BL/6 mouse; format: functional, organism-based; summary of the method: as §2
Mus musculus [19] = assay: Decrease in liver triglyceride level in diet-induced obese C57BL/6 mouse at 3 mg/kg/day, po after 14 days; format: functional; set-up: scale not given: the % may be the effect or the level left; summary of the method: as §1
Mus musculus [20] = assay: Decrease in cholesterol level in LDLR deficient C57BL/6 mouse at 5 mg/kg/day once daily for 7 days; format: functional, organism-based
Rattus norvegicus [21] = assay: Effect on food intake in Sprague-Dawley rat at 50 mg/kg/day, po after 8 days; format: functional
Rattus norvegicus [22] = assay: Effect on fasting blood glucose level in Sprague-Dawley rat at 10 mg/kg/day, po after 8 days by oral glucose tolerance test; format: functional
Rattus norvegicus [23] = assay: Toxicity in Sprague-Dawley rat assessed as suppression of thyroid hormone axis measured by decrease in serum TSH level at 30 mg/kg, po after 7 weeks; format: organism-based; set-up: dose 30 mg/kg, route oral; conditions: in vivo, 1176 h
Mus musculus [24] = assay: Decrease in plasma triglyceride level in diet-induced obese C57BL/6 mouse at 3 mg/kg/day, po after 14 days; format: functional; set-up: scale not given: the % may be the effect or the level left; summary of the method: as §1
[25] = Volume of distribution in Sprague-Dawley rat at 3 mg/kg, iv; format: ADME, organism-based; set-up: dose 3 mg/kg, route intravenous; conditions: in vivo
Rattus norvegicus [26] = assay: Effect on food intake in Sprague-Dawley rat at 10 mg/kg/day, po after 8 days; format: functional
Mus musculus [27] = assay: Effect on hepatic LDLR mRNA level in diet-induced obese C57BL/6 mouse at 10 mg/kg, po after 8 hrs by RT-PCR; format: functional; summary of the method: as §3
Rattus norvegicus [28] = assay: Toxicity in Sprague-Dawley rat assessed as suppression of thyroid hormone axis measured by decrease in free 3,5,3',5'-tetraiodo-L-thyronine level at 30 mg/kg, po after 7 weeks; format: organism-based; set-up: dose 30 mg/kg, route oral; conditions: in vivo, 1176 h
Summary of the method: (§4)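 Male SD rats (n = 5–6 per group; baseline group n = 8) given vehicle (0.5% CMC/1% Lutrol F68) or drug orally once daily. One group per cohort weighed and killed by decapitation without anesthesia after 1, 2, 4 and 7 weeks. Trunk-blood serum assayed for total/free T3 and T4; TSH by [125I] radioimmunoassay with magnetic separation. Pituitary TSHβ mRNA also measured.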

Rattus norvegicus [29] = assay: Increase in hepatic LDLR mRNA level in thyroidectomized Sprague-Dawley rat at 5 mg/kg after 24 hrs by RT-PCR relative to control; format: functional
Summary of the method: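 Male thyroidectomized SD rats given 5 mg/kg, with a parallel T₃ arm at 0.5 mg/kg. Hepatic LDLR mRNA quantified by quantitative real-time PCR.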

[30] = Inhibition of CYP3A in Sprague-Dawley rat liver microsome at 10 uM; format: ADME; conditions: microsomes
Rattus norvegicus [31] = assay: Effect on type 1 iodothyronine deiodinase mRNA expression in po dosed Sprague-Dawley rat liver; format: functional, organism-based; conditions: TDE = time-dependent effect
Summary of the method: (§5)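 Killed 3, 8 and 24 h post-dose under 2.5% isoflurane. Pituitary and thyroid snap-frozen; liver, heart, soleus, spleen and kidney freeze-clamped. mRNA by quantitative real-time PCR, expressed as fold-change vs vehicle.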

Rattus norvegicus [32] = assay: Effect on body weight in Sprague-Dawley rat at 1 mg/kg/day, po after 8 days; format: functional
Rattus norvegicus [33] = assay: Effect on malic enzyme mRNA expression in po dosed Sprague-Dawley rat liver; format: functional, organism-based; conditions: TDE = time-dependent effect; summary of the method: as §5
Rattus norvegicus [34] = assay: Effect on body weight in Sprague-Dawley rat at 50 mg/kg/day, po after 8 days; format: functional
Hepatocyte = assay: Cmax per10'6 cells in Sprague-Dawley rat hepatocytes at 10 uM; format: ADME, Liver; set-up: dose 10 uM
Summary of the method: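 Freshly isolated rat hepatocytes were incubated with compound. Intracellular levels of the active phosphonate were followed over time and expressed per 10⁶ cells, giving Cmax and tmax.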

Rattus norvegicus [35] = assay: Toxicity in Sprague-Dawley rat assessed as suppression of thyroid hormone axis measured by decrease in TSH-beta mRNA level at 30 mg/kg, po after 7 weeks; format: organism-based; set-up: dose 30 mg/kg, route oral; conditions: in vivo, 1176 h; summary of the method: as §4
Mus musculus [36] = assay: Reduction in plasma cholesterol level in po dosed diet-induced obese C57BL/6 mouse after 2 weeks; format: functional; set-up: scale not given: the % may be the effect or the level left; summary of the method: as §2
[37] = biological target: Thyroid hormone receptor alpha (Homo sapiens, UniProt P10827); assay: Displacement of [125I]T3 from recombinant thyroid hormone receptor alpha expressed in sf9 cells by scintillation proximity assay
[38] = (§6) Activity of CYP3A in Sprague-Dawley rat liver microsome; format: ADME; conditions: microsomes
CYP3A = assay: as §6; format: ADME; conditions: Sprague-Dawley, liver microsomes
Rattus norvegicus [39] = assay: Effect on SREBP-1c mRNA expression in po dosed Sprague-Dawley rat liver; format: functional, organism-based; conditions: TDE = time-dependent effect
[40] = biological target: Thyroid hormone receptor beta (Homo sapiens, UniProt P10828); assay: Displacement of [125I]T3 from recombinant thyroid hormone receptor beta expressed in sf9 cells by scintillation proximity assay
Mus musculus [41] = assay: Decrease in body weight in diet-induced obese C57BL/6 mouse at 30 mg/kg/day, po; format: functional; set-up: scale not given: the % may be the effect or the level left
Rattus norvegicus [42] = assay: Effect on fasting blood glucose level in Sprague-Dawley rat at 1 mg/kg/day, po after 8 days by oral glucose tolerance test; format: functional
Mus musculus [43] = assay: Decrease in cholesterol level in wild-type C57BL/6 mouse at 0.5 mg/kg/day once daily for 7 days; format: functional, organism-based
Rattus norvegicus [44] = assay: Effect on body weight in Sprague-Dawley rat at 10 mg/kg/day, po after 8 days; format: functional
Mus musculus [45] = assay: Effect on hepatic LDLR mRNA level in LDLR deficient C57BL/6 mouse at 5 mg/kg/day once daily for 7 days; format: functional
Rattus norvegicus [46] = species on record: Rattus norvegicus; assay: Reduction in plasma cholesterol level in cholesterol fed Sprague-Dawley rat; format: functional
Rattus norvegicus [47] = assay: Effect on plasma insulin level in Sprague-Dawley rat at 10 mg/kg/day, po after 8 days; format: functional
Mus musculus [48] = assay: Decrease in cholesterol level in wild-type C57BL/6 mouse at 5 mg/kg/day once daily for 7 days; format: functional, organism-based

Chain of Thyroid hormone receptor beta (P10828 whole entry): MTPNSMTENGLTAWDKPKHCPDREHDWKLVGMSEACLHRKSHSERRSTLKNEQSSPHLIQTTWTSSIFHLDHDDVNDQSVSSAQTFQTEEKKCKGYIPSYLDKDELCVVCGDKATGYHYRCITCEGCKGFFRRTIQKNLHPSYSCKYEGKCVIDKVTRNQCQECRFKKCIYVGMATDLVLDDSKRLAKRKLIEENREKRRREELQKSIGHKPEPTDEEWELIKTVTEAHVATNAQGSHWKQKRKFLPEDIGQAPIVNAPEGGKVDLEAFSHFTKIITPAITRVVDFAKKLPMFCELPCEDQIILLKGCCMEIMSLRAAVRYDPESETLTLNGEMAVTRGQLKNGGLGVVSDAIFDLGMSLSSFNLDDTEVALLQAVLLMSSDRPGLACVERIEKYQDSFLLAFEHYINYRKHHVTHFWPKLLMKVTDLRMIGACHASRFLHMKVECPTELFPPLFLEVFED
Chain of Thyroid hormone receptor alpha (P10827 whole entry): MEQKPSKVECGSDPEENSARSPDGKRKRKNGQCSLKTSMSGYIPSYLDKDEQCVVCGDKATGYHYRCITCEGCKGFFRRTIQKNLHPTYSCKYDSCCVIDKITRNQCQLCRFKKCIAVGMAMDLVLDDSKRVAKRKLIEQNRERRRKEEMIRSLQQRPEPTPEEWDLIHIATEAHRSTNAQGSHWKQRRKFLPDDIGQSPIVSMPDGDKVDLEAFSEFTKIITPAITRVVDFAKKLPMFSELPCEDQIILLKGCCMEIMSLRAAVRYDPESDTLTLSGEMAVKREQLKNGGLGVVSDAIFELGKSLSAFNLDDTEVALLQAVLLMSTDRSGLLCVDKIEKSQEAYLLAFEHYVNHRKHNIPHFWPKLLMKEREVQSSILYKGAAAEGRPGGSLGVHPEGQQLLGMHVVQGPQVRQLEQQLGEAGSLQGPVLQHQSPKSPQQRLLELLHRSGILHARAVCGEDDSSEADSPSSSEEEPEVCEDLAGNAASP

Cc1cc(OCP2(=O)OCC[C@@H](c3cccc(Cl)c3)O2)cc(C)c1Cc1ccc(O)c(C(C)C)c1 (stereo not given in full) [MB07811]
Activity (Rattus norvegicus [1]): 0.402 ng/mL | Activity (Rattus norvegicus [2]): 0.424 ng/mL | Activity (Mus musculus [3]): 40% | Activity (Rattus norvegicus [4]): tde | Activity (Mus musculus [5]): 42% | Activity (Mus musculus [6]): 42% | Activity (Rattus norvegicus [7]): 0.541 mM | Activity (Mus musculus [8]): inactive | Activity (Rattus norvegicus [9]): 0.454 mM | Activity (Rattus norvegicus [10]): 15.1% | Activity (Rattus norvegicus [11]): -0.5 mg/dL | Activity (Mus musculus [12]): -31.8% | clearance [13]: 193 mL/min/kg | Activity (Mus musculus [14]): 51% | Activity (Rattus norvegicus [15]): 0.524 mM | fold change (FC) (Mus musculus [16]): 1.23 | Activity (Rattus norvegicus [17]): Active | Activity (Mus musculus [18]): Active | Activity (Mus musculus [19]): 69% | Activity (Mus musculus [20]): inactive | Activity (Rattus norvegicus [21]): 15.6% | Activity (Rattus norvegicus [22]): 11.8 mg/dL | Activity (Rattus norvegicus [23]): Active | Activity (Mus musculus [24]): 38% | Vd [25]: 14.8 L/kg | Activity (Rattus norvegicus [26]): 14.6% | fold change (FC) (Mus musculus [27]): 2.01 | Activity (Rattus norvegicus [28]): Active | fold change (FC) (Rattus norvegicus [29]): 21.063 | Activity [30]: Not Active | Activity (Rattus norvegicus [31]): tde | Activity (Rattus norvegicus [32]): 42.8 g | Activity (Rattus norvegicus [33]): tde | Activity (Rattus norvegicus [34]): 49.3 g | Cmax (Hepatocyte): 1.03 nmol | Activity (Rattus norvegicus [35]): Active | Activity (Mus musculus [36]): 61% | Ki [37]: 12.5 µM | Vmax [38]: 2.74 nmol/min/mg | Km (CYP3A): 18.8 µM | Activity (Rattus norvegicus [39]): tde | Ki [40]: 14.6 µM | Activity (Mus musculus [41]): 3% | Activity (Rattus norvegicus [42]): 9 mg/dL | Activity (Mus musculus [43]): Active | Activity (Rattus norvegicus [44]): 37.9 g | Activity (Mus musculus [45]): -10.8% | ED50 (Rattus norvegicus [46]): 0.4 mg/kg | Activity (Rattus norvegicus [47]): 0.342 ng/mL | Activity (Mus musculus [48]): Active
